Measurements as given in ChEMBL document CHEMBL4513216, “Probing the Open Global Health Chemical Diversity Library for Multistage-Active Starting Points for Next-Generation Antimalarials” (ACS Infect Dis, 2020).

Assay: Toxicity liver stage against HepG2, at 10uM
Format: cell-based
Set-up: test concentration 10 uM, cell line HepG2-A16-CD81EGFP
Conditions: human, HepG2-A16-CD81EGFP cells; read-out: INHIBITION
Outline: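 Uninfected HepG2-A16-CD81EGFP cells, 3 × 10^3 per well, 1536-well, plated on prespotted compound at 10 μM final, parasite-free screening media added to match infected plates; puromycin 10 μM positive, DMSO 0.5% negative; run in parallel with 48 h PbLuc assay at 37 °C, 5% CO2; viability by CellTiter-Glo luminescence, normalized to controls.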

SMILES	cytotoxicity at 10 µM [%]
O=S(=O)(NCc1cn2ccccc2n1)N1CCOCC1	2.69
COc1ccc(CNC[C@H]2COCc3nc4cc(F)ccc4n32)cc1	1.52
CCc1c(C)sc2c1c(N)nc(=O)n2CCN1CCOCC1	1.17
COCCn1ccc(=O)c(OCC(=O)Nc2ccc(OC)c(Cl)c2)c1C	5.36
CC1=Nc2c(c(=O)[nH]n2C(C)C)C(c2ccc3c(c2)n(C)c(=O)n3C)S1 (stereo unspecified)	3.75
O=c1n(Cc2cccc(C(F)(F)F)c2)nc2ncccn12	-8.64
C1CN(c2nc3c(c(NC4CC4)n2)CN(CC2CCOC2)CC3)CCO1 (stereo unspecified)	-2.22
CC(=O)N1CCC2(CC1)C(=O)N(c1cccnc1)c1ccc(F)cc12	10.6
O=C1[C@@H]2CCN(CC3CCOCC3)C[C@@H]2OCCN1c1ccccc1	-5.21
CC(C)C(=O)N1CC[C@@H]2CN(Cc3ccncc3)S(=O)(=O)[C@@H]2CC1	5.38
COCCO[C@H]1CCN(c2cc(OC)ncn2)[C@H]1Cc1ccncc1	-146
CCOC(=O)C1CN(S(=O)(=O)CC)Cc2ncn(CC)c21 (stereo unspecified)	6.83
CN1CCN(C(=O)c2n[nH]c3c2CCN(Cc2nccs2)C3)CC1	-143
Cc1nccc([C@@H]2C[C@@H]3CCN(S(=O)(=O)C4CC4)C[C@H]3O2)n1	-5.9
Cc1ccnc(OC[C@]23COC[C@H]2CN(C(=O)Cc2ccsc2)C3)n1	-0.376
CC(=O)N1[C@H](Cn2cncn2)C[C@@H]2CN(c3ncccn3)CC[C@@H]21	-2.96
COC(=O)CCC(=O)N1CCC2(CN(Cc3cccc(F)c3)C2)C1	4.6
O=C1NCC[C@]12CN(Cc1ccoc1)C[C@H]2c1ccccc1	4.55
Cc1c(Br)c(C(=O)NC(C)c2ccccc2)nn1C (stereo unspecified)	-4.34
CCn1nc(C)c2nc(C(C)C)nc(N3CCOCC3)c21	2.88
N#Cc1ccc(C2CC(=O)Nc3c(C(=O)O)nsc32)cc1 (stereo unspecified)	3.02
CN1CCCC1c1cncc(C(=O)NCCN2CCCC2)n1 (stereo unspecified)	8.6
O=C1Nc2ccccc2CC12CCCN2Cc1ccc(F)cc1 (stereo unspecified)	10.5

SMILES	cytotoxicity at 10 µM [%]
CC(C)(C)c1nc(CN(CCO)Cc2cc(Br)ccc2F)no1	8.52
CS(=O)(=O)Cc1ccc(OCc2ccc(F)cc2)cc1	22.9
CCCn1cc(C(=O)NCCS(N)(=O)=O)c2ccccc21	5.15
Cc1cc(C)cc(C(=O)NCCS(=O)(=O)N2CCSCC2)c1	-12.5
CC(CNC(=O)c1cc(N2CCNC2=O)ccc1F)c1ccccc1 (stereo unspecified)	-2.1
NC(=O)c1cnc(NC2CCN(C(=O)C3CC3)CC2)c(Cl)c1	-14.2
COC(=O)c1ccc(Cn2nc(C)cc2C)c(F)c1	4.11
Cc1nsc(N2CCCN(C(=O)NCc3cccnc3)CC2)n1	-0.555
N#Cc1ccc(SCCOCCO)c(F)c1	0.513
CC(C)N(Cc1ccccc1)Cc1nnsc1Cl	-9.44
CC(C)C(=O)NC1CCN(c2cccc(OC(F)(F)F)c2)C1=O (stereo unspecified)	-4.13
Cc1c(CNC(=O)NCc2cccc(-n3cncn3)c2)cnn1C	1.78
COc1c(CNC2CCOc3ccccc32)c(C)nn1C (stereo unspecified)	4.25
CC(NC(=O)N(C)Cc1ccc2c(c1)OCO2)c1nncn1C (stereo unspecified)	-1.31
CN(C(=O)c1ccc(C#N)cc1)C1CCN(c2ccccn2)CC1	-7.56
CC(C)c1nnc(NC(=O)c2cccc(OCC(F)(F)F)n2)[nH]1	-1.26
CN(Cc1nnnn1C1CC1)c1cccc2ccccc12	8.38
CC1(C)Oc2ccc(NC(=O)c3ccc(=O)[nH]n3)cc2O1	10.1
CS(=O)(=O)c1nccn1CCOc1ccc(F)cc1Cl	13.1
C[S+]([O-])CCCNCc1cc(F)ccc1Br (stereo unspecified)	0.732
Cc1cc(C(=O)NCC(=O)NC(c2ncccc2C)C(C)C)c(C)o1 (stereo unspecified)	-9.6
Cn1cnc(S(=O)(=O)N2CCSC3(CCCCC3)C2)c1	-5.95
Cc1cccc(-c2nc(C)nn2CN2CCN(S(C)(=O)=O)CC2)c1	0.729

SMILES	cytotoxicity at 10 µM [%]
COc1c(C)cnc(CSc2nnc(C)s2)c1C	-4.66
O=C(c1cccnc1-n1cncn1)N1CCc2ccccc2C1	-13.9
Cc1nsc(N2CCCN(c3nc(C4CC4)ns3)CC2)n1	-11.5
CCCn1ncc(C(=O)N2CCN(C3CCCC3)CC2)c1C	-151
O=C1NC2(CCN(C(=O)c3ccc(Cl)cn3)CC2)CC1c1ccccc1 (stereo unspecified)	2.75
CC(=O)N1CCCC(C(=O)NCCc2nc(Cc3ccccc3)no2)C1 (stereo unspecified)	3.81
CCn1c(N)nc2cc(C(=O)N3CCN(c4nccs4)CC3)cnc21	-17.2
CN(Cc1noc2c1CCCC2)C(=O)Nc1cccc(S(N)(=O)=O)c1	-4.32
Cc1ccoc1C(=O)N1CCC(n2cc(CO)nn2)CC1	-1.52
CN1CC(C(=O)N(C)Cc2cc(-c3cccnc3)no2)NC1=O (stereo unspecified)	-3.08
CNc1nc2c(c(C(=O)N3CCCC3)n1)CN(C(=O)c1cccs1)CC2	-112
CCC1(CO)CCCN(C(=O)c2cc(COc3ccccc3F)[nH]n2)C1 (stereo unspecified)	20.8
CC1CCCN(Cc2cccc(C(=O)Nc3nccs3)c2)C1 (stereo unspecified)	-5.68
CCc1nc(Cn2nc(C3CCNCC3)n(-c3ccccc3)c2=O)cs1	-1.22
Cc1nc(N(C)C)nc(NCCc2c[nH]cn2)c1C	3.12
O=C(NC1CC(=O)N(C2Cc3ccccc3C2)C1)c1csnn1 (stereo unspecified)	2.96
COCc1ccc(C(=O)N2CCN(CC3CC3)[C@@H]3CS(=O)(=O)C[C@@H]32)o1	-15.5
CC(C(=O)O)N1CC2(CCC1=O)CCN(CCSc1ccccc1)CC2 (stereo unspecified)	2.57
O=C(CN1CCN(c2ncccn2)[C@@H]2CS(=O)(=O)C[C@@H]21)N1CCCCC1	-6.82
CCCn1ncc(C(=O)N2CCCC(OCc3ccccn3)C2)c1C (stereo unspecified)	-0.2
CC(=O)c1cc(CC(=O)NCc2ccc(F)cc2)cs1	-18.7
Cc1nccn1CCC1CCCCN1Cc1ccc(N(C)C)nc1 (stereo unspecified)	21.3
Cc1[nH]c(=O)[nH]c(=O)c1CN1CCCC(CCc2ccccc2)C1 (stereo unspecified)	-11.4

SMILES	cytotoxicity at 10 µM [%]
CC(C)(C)c1nc(CN2CCCC2Cn2cncn2)no1 (stereo unspecified)	1.93
Cc1cc(C2CCCN(C(=O)CCc3cscn3)C2)n[nH]1 (stereo unspecified)	-0.939
Cc1cc(C)n(CCN2CCOC(CNc3cccnn3)C2)n1 (stereo unspecified)	-3.2
CC(=O)N1CCCC1C(=O)NCCOc1cccc(F)c1 (stereo unspecified)	-7.81
Cc1nc2ccnn2c(C)c1CCC(=O)N1CCN2CCCCC2C1 (stereo unspecified)	-8.82
CC(C)(C)c1ncc(C(=O)NCCNc2ncccn2)s1	-1.62
Cc1nn(C)c(Cl)c1C1CCCN1C(=O)c1cccc(C#N)c1 (stereo unspecified)	-22
Cc1nc2n(n1)CC(NCc1cnn(-c3ccccc3)n1)CC2 (stereo unspecified)	-3.69
Cn1cnc2c1CCN(Cc1cccc(C(=O)N3CCCCC3)c1)C2	-2.75
CC(CO)NC(=O)Nc1ccc(S(C)(=O)=O)nc1 (stereo unspecified)	-10.2
CC(=O)NCC1CCN(C(=O)CCOc2ccc(C(C)C)cc2)CC1	-11.6
CC(C)c1noc(CCCC(=O)N2CCN(Cc3cccnc3)CC2)n1	-2.96
Cn1cc(C2CCCN2Cc2csc(-c3ccccc3)n2)cn1 (stereo unspecified)	-2.48
CN1CCOC(CNCc2ccc(OCc3ccccn3)cc2)C1 (stereo unspecified)	-13.4
CC(C)c1nc(CN2CCOC(Cn3cccn3)C2)no1 (stereo unspecified)	-9.43
Cc1cccc(N2CCN(C(=O)NC(C)c3nncn3C)CC2)c1 (stereo unspecified)	-6.13
CC(Cn1cccn1)NC(=O)c1cccs1 (stereo unspecified)	-4.26
COCCOc1ncccc1C(=O)N1CCCCC1c1nccs1 (stereo unspecified)	-11.5
COc1ccc(F)cc1C(=O)N1CCCC(CNS(C)(=O)=O)C1 (stereo unspecified)	-20
Cc1nnc(NC(=O)NCc2ccnc(N(C)C)c2)s1	-10.2
Cc1cn2nc(N3CCCC3Cn3nc(C)nc3C)sc2n1 (stereo unspecified)	-14.6
Cc1cnn(CC2CCCN2C(=O)c2cc(C)nc3[nH]nc(C)c23)c1 (stereo unspecified)	-12.4
COc1ccc(CN2CCCCC2Cn2nc(C)nc2C)cc1F (stereo unspecified)	-15

SMILES	cytotoxicity at 10 µM [%]
CC(c1cccc(F)c1)N1CCN(Cc2nccn2C)CC1 (stereo unspecified)	-7.81
c1ccc(-n2cc(CN3CCCC(Cn4cncn4)C3)nn2)cc1 (stereo unspecified)	1.52
c1ccc(-c2nc(CN3CCCC(Cn4cncn4)C3)no2)cc1 (stereo unspecified)	3.71
Cc1cccc(C)c1NC(=O)CCNC(=O)c1ccoc1	3.03
CCc1[nH]ncc1C(=O)N1CCCN(Cc2cnn(C)c2)CC1	1.71
CN(C)CCN(C)C(=O)Cc1ccc2c(c1)OCCO2	-7.94
CCO[C@@H]1C[C@H]2CN(Cc3ccc(C)o3)CCN2C1	-149
Cc1ccc(CN2C[C@@H](N(C)C)[C@H]3OCCC[C@H]32)o1	-136
O=C(c1ccnnc1)N1CCN(Cc2cccnc2)c2ncccc2C1	0.121
Cn1ccnc1CN1CCC(F)(F)C2(CCN(c3cnccn3)C2)C1 (stereo unspecified)	16.4
COC1COC2(CCN(Cc3ccc4c(c3)OCO4)CC2)C1 (stereo unspecified)	0.729
O=C(Nc1cnccn1)[C@@H]1C[C@H]2OCC[C@H]2N(Cc2ccsc2)C1	-2.31
Cc1cnc(N2CCC3(CCCCN3C)C2)nc1 (stereo unspecified)	3.29
Cc1ncsc1CN1C[C@H](OCC(C)C)[C@H]2OCCC[C@H]21	-140
Cc1nc(CN2Cc3nccn3CC(CN3CCOCC3)C2)cs1 (stereo unspecified)	0.951
c1cnc(NCc2cncc3c2CCN(Cc2cccs2)C3)nc1	7.33
Cc1ccc(N2CCCC3(COCCN(c4ncccn4)C3)C2)nn1 (stereo unspecified)	-131
CC(C)NC(=O)c1ccc2nnc(C3CN(C)CCN3C)n2c1 (stereo unspecified)	-139
c1ccc(CN2Cc3nccn3CC(Cn3cncn3)C2)nc1 (stereo unspecified)	-141
